Active and inactive are the calls of the source. The calls are words filed in the database; no cut-off is given here.
Columns and labels:
[1] = Toxicity in human CD4+ T-cells assessed as elevation of supernatant cytokine concentrations of IL-2 incubated for 24 hrs by bead-based immunoassay; conditions: cd4+ t cell
Outline: (§1)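 Purified CD4+ T-cells from healthy donors treated 24 h with 1 μm drug, 1 μm JQ1, or the combination. IL-2, IL-5, IL-6, IL-13, TNFα and IFN-γ in supernatants measured by flow-cytometry bead-based Th1/Th2 immunoassay. Run in duplicate.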

[2] = target: T1, Protein kinase C (PKC) (Homo sapiens) (UniProt O94806+P41743+P17252+P05129+Q05655+P05771+Q05513+Q02156+P24723+Q15139+Q04759); test: Synergistic activation of PKC in CD4+ T-cells purified from HIV-infected patient assessed as increase in transcription of HIV mRNA at 1 uM incubated for 24 hrs in presence of 1 uM JQ1 by qRT-PCR method; type: cell-based; conditions: CD4+ T cell, filed as activator
Outline: (§2)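 CD4+ T-cells purified from PBMC of patients on cART for at least 5 years with plasma viral load <20 copies/ml. Cells plated at 2.5 × 10^6 cells/ml and treated 24 h, alone or with 1 μm JQ1. Intracellular HIV RNA measured by qRT-PCR against a plasmid standard curve, normalised per ng input RNA, relative to untreated cells. Synergy assessed by Bliss independence model.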

[3] = target: T1, Protein kinase C (PKC) (Homo sapiens); test: Synergistic activation of PKC in CD4+ T-cells purified from HIV-infected patient assessed as increase in transcription of HIV mRNA at 5 uM incubated for 24 hrs in presence of 1 uM JQ1 by qRT-PCR method; type: cell-based; conditions: CD4+ T cell, filed as activator; outline: as §2
[4] = target: T1, Protein kinase C (PKC) (Homo sapiens); test: Activation of PKC in human J-Lat 10.6 cells infected with latent HIV-1 assessed as reversal of HIV-1 latency by measuring increase of GFP-positive cells at 100 to 400 nM in presence of 200 nM Prostratin incubated for 24 hrs by flow cytometry; type: cell-based; conditions: filed as activator, dose 100-400 nM
[5] = Toxicity in human CD4+ T-cells assessed as increase in dead cells at 1 uM in presence of JQ1; type: cell-based; conditions: cd4+ t cell
Outline: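 Primary cells exposed 24 h to 1 μm drug, 1 μm JQ1, or both (1 μm each). Dead cells scored by propidium iodide staining.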

[6] = tested on: U1; test: Induction of apoptosis in human U1 cells assessed as caspase-3 activation at 1 uM incubated for 24 hrs by flow cytometry; type: functional
Outline: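 Cells fixed in 1% paraformaldehyde, permeabilized, stained 30 min on ice with anti-active caspase-3 mAb, and analysed by flow cytometry. Three independent experiments.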

[7] = Toxicity in human CD4+ T-cells assessed as increase in ratio of CD69+ cells incubated for 24 hrs by flow cytometry; type: cell-based; conditions: cd4+ t cell
Outline: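 Primary CD4+ T-cells from healthy donors treated with drug for 24 h. Cells stained with anti-CD25 and anti-CD69 antibodies (plus CD3, CD4, HLA-DR) for 30 min on ice, then marker-positive proportions quantified by flow cytometry.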

[8] = tested on: ACH-2 cell line; test: Induction of apoptosis in human ACH-2 cells at 1 uM after 48 hrs by PI/annexin-V staining based flow cytometry; type: functional
[9] = tested on: J-Lat 6.3; test: Induction of apoptosis in human J-Lat 6.3 cells at 1 uM incubated for 48 hrs by propidium iodide/annexin-V staining based flow cytometry (reference value: 3.16%); type: functional
[10] = target: T1, Protein kinase C (PKC) (Homo sapiens); test: Activation of PKC in human J-Lat 6.3 cells infected with latent HIV-1 assessed as reversal of HIV-1 latency by measuring increase of GFP-positive cells at 10 uM in presence of PKC alpha/beta/gamma inhibitor GF109203X incubated for 24 hrs by flow cytometry; type: cell-based
Outline: (§3)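 J-Lat 6.3 cells pretreated 3 h with a PKC inhibitor: Gö 6983 1 µM, Gö 6976 1 µM, GF 109203X 1 µM, PKCθ/δ inhibitor 10 µM, or Rottlerin 1 µM. Then exposed to 10 µM compound for 24 h; GFP-positive cells counted by flow cytometry. Mean ± S.D.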

[11] = tested on: U1; test: Induction of apoptosis in human U1 cells at 1 uM incubated for 48 hrs after pre-incubated for 2 hrs with 20 uM caspase inhibitor Q-VD-Oph by propidium iodide/annexin-V staining based flow cytometry relative to compound alone control; type: functional; parameters: scale not given: the % may be the effect or the level left
Outline: (§4)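 ACH-2 or U1 cells pretreated 2 h with 20 µM pan-caspase inhibitor Q-VD-Oph, then exposed to 1 µM compound for 48 h. Annexin-V/PI staining by flow cytometry; apoptotic proportions compared with and without Q-VD-Oph. Mean ± S.D.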

[12] = Toxicity in human CD4+ T-cells assessed as elevation of supernatant cytokine concentrations of IL-6 incubated for 24 hrs in presence of JQ1 by bead-based immunoassay; conditions: cd4+ t cell; outline: as §1
[13] = target: T1, Protein kinase C (PKC) (Homo sapiens); test: Activation of PKC in human J-Lat 10.6 cells infected with latent HIV-1 assessed as reversal of HIV-1 latency by measuring increase of GFP-positive cells at 100 to 400 nM in presence of 1 uM SAHA incubated for 24 hrs by flow cytometry; type: cell-based; conditions: filed as activator, dose 100-400 nM
[14] = tested on: U1; test: Induction of apoptosis in human U1 cells at 1 uM after 48 hrs by PI/annexin-V staining based flow cytometry; type: functional
[15] = target: T1, Protein kinase C (PKC) (Homo sapiens); test: Synergistic activation of PKC in human J-Lat 10.6 cells infected with latent HIV-1 assessed as reversal of HIV-1 latency by measuring increase of GFP-positive cells at 400 nM in presence of 500 nM JQ1 incubated for 24 hrs by flow cytometry; type: cell-based; conditions: filed as activator
Outline: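 J-Lat 10.6 cells at 5 × 10^5 cells/ml treated 24 h alone or with 500 nm JQ1. GFP-positive cells counted by flow cytometry. Fraction affected normalised to PMA response after subtracting the no-drug value. Synergy by Bliss independence (Δfaxy). Mean ± S.D. of three independent experiments.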

[16] = Toxicity in human CD4+ T-cells assessed as elevation of supernatant cytokine concentrations of IL-13 incubated for 24 hrs by bead-based immunoassay; conditions: cd4+ t cell; outline: as §1
[17] = tested on: ACH-2 cell line; test: Induction of apoptosis in human ACH-2 cells at 1 uM incubated for 48 hrs after pre-incubated for 2 hrs with 20 uM caspase inhibitor Q-VD-Oph by propidium iodide/annexin-V staining based flow cytometry; type: functional, cell-based; outline: as §4
[18] = target: T1, Protein kinase C (PKC) (Homo sapiens); test: Activation of PKC in human J-Lat 6.3 cells infected with latent HIV-1 assessed as reversal of HIV-1 latency by measuring increase of GFP-positive cells at 10 uM in presence of PKC alpha/beta inhibitor Go-6976 incubated for 24 hrs by flow cytometry; type: cell-based; outline: as §3
[19] = target: Protein kinase C (PKC); test: Activation of PKC in human J-Lat 10.6 cells infected with latent HIV-1 assessed as reversal of HIV-1 latency by measuring increase of GFP-positive cells at 1 to 10000 nM incubated for 24 hrs by flow cytometry; type: cell-based
Outline: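 J-Lat 10.6 or J-Lat 6.3 cells (5 × 10^5 cells/ml) incubated 24 h with graded drug concentrations; % GFP-positive cells determined by flow cytometry. Means ± S.D. of three independent experiments.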

[20] = tested on: ACH-2 cell line; test: Induction of apoptosis in human ACH-2 cells assessed as cleaved-PARP level at 1 uM incubated for 24 hrs by flow cytometry (reference value: 1.64%); type: functional
Outline: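 Cells fixed, permeabilized, stained on ice with anti-cleaved PARP (Asp-214) mAb; % cleaved-PARP cells by flow cytometry. Means ± S.D. of three independent experiments.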

## CCCCCCCCCCc1ccc2c(c1)N(C)[C@@H](C(C)C)C(=O)N[C@H](CO)C2
[1]
  Activity: Toxic
[2]
  fold change (FC): 13.2
[3]
  fold change (FC): 13.4
[4]
  Activity: Active
[5]
  Activity: Non-Toxic
[6]
  Activity: 24.9%
[7]
  Activity: Non-Toxic
[8]
  Activity: 59.7%
[9]
  Activity: 17%
[10]
  Activity: inactive
[11]
  Activity: 20%
[12]
  Activity: Non-Toxic
[13]
  Activity: Active
[14]
  Activity: 30.4%
[15]
  Activity: 73.1%
[16]
  Activity: Toxic
[17]
  Activity: inactive
[18]
  Activity: inactive
[19]
  EC50: 10.6 µM
[20]
  Activity: 21.5%
